Assay results reported in ChEMBL document CHEMBL5724801, “EUbOPEN Chemogenomics Library - Multiplex” (2024).
Several values for one entry are separate records, joined by “and”; a condition that tells them apart may be missing. Equal entries are not always repeated.

Tested on: Fibroblast
Experiment: Multiplex assay against human fibroblast
Format: toxicity, cell-based
Outline: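 Live cells were stained at seeding with Hoechst33342, BioTracker Green Microtubule Cytoskeleton Dye, MitoTracker Red and Annexin V Alexa Fluor 680, then imaged on a CQ1 microscope at 37°C and 5% CO2 after compound addition. CellPathfinder machine-learning gating split cells into Hoechst high-intensity objects or normal cells. Normal cells were split into healthy, pyknosed or fragmented nuclei, and pyknosed cells into mitotic or apoptotic. Tubulin, mitochondrial-mass and membrane-permeability phenotypes are per cents of healthy-nucleus cells.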

[1] = 12 h, 1 µM, compound concentration 1 uM
[2] = 12 h, 10 µM, compound concentration 10 uM
[3] = 24 h, 1 µM, compound concentration 1 uM
[4] = 24 h, 10 µM, compound concentration 10 uM
[5] = 48 h, 1 µM, compound concentration 1 uM
[6] = 48 h, 10 µM, compound concentration 10 uM

Compound: CC(C)CNc1nc(N2CCN(CC3CCCOC3)CC2)ncc1C(=O)NCc1ccccc1 (stereo not drawn)
- Population Apoptotic (%) [1]: 34% and 80.22%
- Population Fragmented Nuclei (%) [1]: 39.83% and 19.74%
- Population Healthy Nuclei (%) [1]: 17.8% and 20.39%
- Population Hoechst High Intensity Objects (%) [1]: 0%
- Population Membrane Permeable-Phenotype (%) [1]: 9.52% and 19.35%
- Population Mitochondria Different-Phenotype (%) [1]: 9.52% and 6.45%
- Population Normal (%) [1]: 100%
- Population Pyknosed Nuclei (%) [1]: 42.37% and 59.87%
- Total Cell Count [1]: 118 and 152
- Population Apoptotic (%) [2]: 39.68% and 87.25%
- Population Fragmented Nuclei (%) [2]: 33.58% and 21.43%
- Population Healthy Nuclei (%) [2]: 19.4% and 12.34%
- Population Hoechst High Intensity Objects (%) [2]: 0%
- Population Mitochondria Different-Phenotype (%) [2]: 57.69% and 63.16%
- Population Normal (%) [2]: 100%
- Population Pyknosed Nuclei (%) [2]: 47.01% and 66.23%
- Population Tubulin-Different-Phenotype (%) [2]: 57.69% and 94.74%
- Total Cell Count [2]: 134 and 154
- Population Apoptotic (%) [3]: 32.61% and 81.58%
- Population Healthy Nuclei (%) [3]: 30.28% and 37.59%
- Population Hoechst High Intensity Objects (%) [3]: 0%
- Population Membrane Permeable-Phenotype (%) [3]: 9.09% and 24.53%
- Population Mitochondria Different-Phenotype (%) [3]: 24.24% and 15.09%
- Population Normal (%) [3]: 100%
- Population Pyknosed Nuclei (%) [3]: 42.2% and 53.9%
- Population Tubulin-Different-Phenotype (%) [3]: 39.39% and 67.92%
- Total Cell Count [3]: 109 and 141
- Population Apoptotic (%) [4]: 59.65% and 72.31%
- Population Fragmented Nuclei (%) [4]: 28.46% and 10.32%
- Population Healthy Nuclei (%) [4]: 27.69% and 47.74%
- Population Hoechst High Intensity Objects (%) [4]: 0%
- Population Mitochondria Different-Phenotype (%) [4]: 58.33% and 47.3%
- Population Mitotic Cells (%) [4]: 40.35% and 27.69%
- Population Normal (%) [4]: 100%
- Population Pyknosed Nuclei (%) [4]: 43.85% and 41.94%
- Population Tubulin-Different-Phenotype (%) [4]: 66.67% and 87.84%
- Total Cell Count [4]: 130 and 155
- Population Apoptotic (%) [5]: 33.33% and 68.42%
- Population Fragmented Nuclei (%) [5]: 15.25% and 14.4%
- Population Healthy Nuclei (%) [5]: 64.41% and 70.4%
- Population Hoechst High Intensity Objects (%) [5]: 0%
- Population Membrane Permeable-Phenotype (%) [5]: 13.16% and 19.32%
- Population Mitochondria Different-Phenotype (%) [5]: 36.84% and 19.32%
- Population Mitotic Cells (%) [5]: 66.67% and 31.58%
- Population Normal (%) [5]: 100%
- Population Pyknosed Nuclei (%) [5]: 20.34% and 15.2%
- Population Tubulin-Different-Phenotype (%) [5]: 35.53% and 67.05%
- Total Cell Count [5]: 118 and 125
- Population Apoptotic (%) [6]: 52.78% and 75%
- Population Fragmented Nuclei (%) [6]: 19.46% and 17.61%
- Population Healthy Nuclei (%) [6]: 56.38% and 72.33%
- Population Hoechst High Intensity Objects (%) [6]: 0%
- Population Mitochondria Different-Phenotype (%) [6]: 60.71% and 47.83%
- Population Mitotic Cells (%) [6]: 47.22% and 25%
- Population Normal (%) [6]: 100%
- Population Pyknosed Nuclei (%) [6]: 24.16% and 10.06%
- Population Tubulin-Different-Phenotype (%) [6]: 70.24% and 84.35%
- Total Cell Count [6]: 149 and 159
